Source: ChEMBL document CHEMBL2331355, “Synthesis, structure activity relationship and mode of action of 3-substitutedphenyl-1-(2,2,8,8-tetramethyl-3,4,9,10-tetrahydro-2H,8H-pyrano[2,3-f]chromen-6-yl)-propenones as novel anticancer agents in human leukaemia HL-60 cells” (Eur J Med Chem, 2013)
Activity calls are given as the source filed them. No cut-off for these calls is given here.

Legend:
MDA-MB-435 [1] = assay: Growth inhibition of human MDA-MB-435 cells at 50 uM after 48 hrs by MTT assay; type: functional; conditions: MDA-MB-435, 48 h, read-out: GI
How it was run: (§1)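 Single-concentration MTT screen at 50 µM over 48 h in 96-well plates. Compounds giving >50% inhibition were rescreened at 30 µM. OD read at 570 nm, reference 620 nm. Result expressed as % growth inhibition versus untreated control. Mitomycin C, adriamycin or 5-fluorouracil used as positive controls. Mean ± SD of three independent experiments.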

HL-60 [2] = assay: Induction of apoptosis in human HL60 cells assessed as DNA fragmentation at 20 uM after 24 hrs by SDS-PAGE analysis; type: functional, cell-based; conditions: in the assay text read “agarose gel electrophoresis” for “SDS-PAGE analysis”
How it was run: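 HL-60 cells (2 × 10⁶/3 ml/well) treated at 20 µM for 24 h. Lysed, then digested with RNase (400 µg/ml, 37 °C, 90 min) and proteinase K (200 µg/ml, 50 °C, 1 h). DNA extracted with phenol/chloroform/isoamyl alcohol and alcohol-precipitated. Run on 1.8% agarose gel at 70 V for 1 h, stained with ethidium bromide, and scored for laddering.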

HL-60 [3] = assay: Cell cycle arrest in human HL60 cells assessed as decrease in G2/M phase cells after 24 hrs by PI staining-based flow cytometric analysis; type: functional
HL-60 [4] = assay: Cell cycle arrest in human HL60 cells assessed as accumulation of G0/G1 phase cells at 5 uM after 24 hrs by PI staining-based flow cytometric analysis (reference value: 48%); type: functional
MIA PaCa-2 = assay: Cytotoxicity against human MIAPaCa2 cells after 48 hrs by MTT assay; type: functional, cell-based; conditions: MIA PaCa-2, 48 h
How it was run: (§2)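 MTT assay in 96-well plates, 48 h exposure across 1–100 µM. OD read at 570 nm against a 620 nm reference. Untreated control OD taken as 100% viability. IC50 derived from the concentration–response curves. Mean ± SD, n = 8 wells, from three independent experiments.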

HL-60 [5] = assay: Induction of apoptosis in human HL60 cells assessed as accumulation of sub-G0/G1 phase cells after 24 hrs by PI-staining based flow cytometric analysis; type: functional, cell-based
Caco-2 [6] = assay: Growth inhibition of human Caco2 cells at 30 uM after 48 hrs by MTT assay; type: functional, cell-based; how it was run: as §1
HL-60 [7] = assay: Cell cycle arrest in human HL60 cells assessed as G2/M phase cells at 10 uM after 24 hrs by PI staining-based flow cytometric analysis (reference value: 3%); type: functional
HL-60 [8] = assay: Induction of apoptosis in human HL60 cells at 10 uM after 24 hrs by PI-staining based flow cytometric analysis (reference value: 0.7 %); type: functional
HL-60 [9] = assay: Induction of apoptosis in human HL60 cells assessed as nuclear blebbing after 24 hrs by Hoechst 33258 staining; type: functional, cell-based
How it was run: (§3)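 HL-60 cells (1 × 10⁶/2 ml) treated 24 h at 15 and 20 µM, pelleted at 300 g and washed. Stained with Hoechst 33258, then examined under an inverted fluorescence microscope (10×, UV excitation) for nuclear condensation, blebbing and apoptotic bodies.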

HL-60 [10] = assay: Cell cycle arrest in human HL60 cells assessed as decrease in S phase cells after 24 hrs by PI staining-based flow cytometric analysis; type: functional
HL-60 [11] = assay: Induction of apoptosis in human HL60 cells at 5 uM after 24 hrs by PI-staining based flow cytometric analysis (reference value: 0.7 %); type: functional
HL-60 [12] = assay: Cell cycle arrest in human HL60 cells assessed as accumulation of G0/G1 phase cells at 10 uM after 24 hrs by PI staining-based flow cytometric analysis (reference value: 48%); type: functional
HL-60 [13] = assay: Cell cycle arrest in human HL60 cells assessed as S phase cells at 15 uM after 24 hrs by PI staining-based flow cytometric analysis (reference value: 49%); type: functional
HL-60 [14] = assay: Induction of mitochondrial membrane potential loss in human HL60 cells at 20 uM after 24 hrs by rhodamine-123 staining method (reference value: 7%); type: functional
How it was run: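 HL-60 cells (1 × 10⁶/2 ml/well) treated 24 h at 15 or 20 µM, then incubated with rhodamine-123 (200 nM) for 40 min. Loss of dye uptake measured by flow cytometry. Camptothecin (4 µM, 6 h) as positive control. Representative of three experiments.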

HL-60 [15] = assay: Cytotoxicity against human HL60 cells after 24 hrs by MTT assay; type: functional, cell-based; conditions: HL-60, 24 h
How it was run: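 HL-60 cells exposed 24 h to a range of concentrations, then MTT reduction measured. Untreated control OD taken as 100% viability; IC50 derived from the curve. Mean ± SD, n = 8 wells, three independent experiments.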

PC-3 [16] = assay: Cytotoxicity against human PC3 cells after 48 hrs by MTT assay; type: functional, cell-based; conditions: PC-3, 48 h; how it was run: as §2
HL-60 [17] = assay: Cell cycle arrest in human HL60 cells assessed as S phase cells at 10 uM after 24 hrs by PI staining-based flow cytometric analysis (reference value: 49%); type: functional
HL-60 [18] = assay: Cell cycle arrest in human HL60 cells assessed as accumulation of G0/G1 phase cells at 20 uM after 24 hrs by PI staining-based flow cytometric analysis (reference value: 48%); type: functional
HL-60 [19] = assay: Cell cycle arrest in human HL60 cells assessed as G2/M phase cells at 15 uM after 24 hrs by PI staining-based flow cytometric analysis (reference value: 3%); type: functional
Caco-2 [20] = assay: Growth inhibition of human Caco2 cells at 50 uM after 48 hrs by MTT assay; type: functional; conditions: Caco-2, 48 h, read-out: GI; how it was run: as §1
HL-60 [21] = assay: Cell cycle arrest in human HL60 cells assessed as accumulation of G0/G1 phase cells at 15 uM after 24 hrs by PI staining-based flow cytometric analysis (reference value: 48%); type: functional
HL-60 [22] = assay: Cell cycle arrest in human HL60 cells assessed as accumulation of G0/G1 phase cells after 24 hrs by PI staining-based flow cytometric analysis; type: functional
MCF7 [23] = assay: Growth inhibition of human MCF7 cells at 50 uM after 48 hrs by MTT assay; type: functional; conditions: MCF7, 48 h, read-out: GI; how it was run: as §1
MDA-MB-435 [24] = assay: Growth inhibition of human MDA-MB-435 cells at 30 uM after 48 hrs by MTT assay; type: functional, cell-based; how it was run: as §1
HL-60 [25] = assay: Induction of apoptosis in human HL60 cells assessed as apoptotic bodies at 20 uM after 24 hrs by Hoechst 33258 staining; type: functional, cell-based; how it was run: as §3
HL-60 [26] = assay: Growth inhibition of human HL60 cells at 30 uM after 48 hrs by MTT assay; type: functional, cell-based; how it was run: as §1
HL-60 [27] = assay: Cell cycle arrest in human HL60 cells assessed as S phase cells at 20 uM after 24 hrs by PI staining-based flow cytometric analysis (reference value: 49%); type: functional
MCF7 [28] = assay: Growth inhibition of human MCF7 cells at 30 uM after 48 hrs by MTT assay; type: functional, cell-based; how it was run: as §1
ASPC1 = assay: Growth inhibition of human AsPC1 cells at 50 uM after 48 hrs by MTT assay; type: functional; conditions: ASPC1, 48 h, read-out: GI; how it was run: as §1
HL-60 [29] = assay: Growth inhibition of human HL60 cells at 50 uM after 48 hrs by MTT assay; type: functional; conditions: HL-60, 48 h, read-out: GI; how it was run: as §1
PC-3 [30] = assay: Growth inhibition of human PC3 cells at 50 uM after 48 hrs by MTT assay; type: functional; conditions: PC-3, 48 h, read-out: GI; how it was run: as §1
HL-60 [31] = assay: Induction of apoptosis in human HL60 cells assessed as nuclear condensation after 24 hrs by Hoechst 33258 staining; type: functional, cell-based; how it was run: as §3

Structure (SMILES) | inhibition of growth at 50 µM (MDA-MB-435 [1]) [%] | Activity (HL-60 [2]) | Activity (HL-60 [3]) | Activity (HL-60 [4]) [%] | IC50 (MIA PaCa-2) [µM] | Activity (HL-60 [5]) | growth inhibition (GI) (Caco-2 [6]) | Activity (HL-60 [7]) [%] | Activity (HL-60 [8]) [%] | Activity (HL-60 [9]) | Activity (HL-60 [10]) | Activity (HL-60 [11]) [%] | Activity (HL-60 [12]) [%] | Activity (HL-60 [13]) [%] | Activity (HL-60 [14]) [%] | IC50 (HL-60 [15]) [µM] | IC50 (PC-3 [16]) [µM] | Activity (HL-60 [17]) [%] | Activity (HL-60 [18]) [%] | Activity (HL-60 [19]) [%] | further results
CC1(C)CCc2cc(C(=O)/C=C/c3cccc([N+](=O)[O-])c3)c3c(c2O1)CCC(C)(C)O3 | 88 | Active | Dose-dependent effect | 46 | 18 | Dose-dependent effect | Active | 4 | 13 | Dose-dependent effect | Dose-dependent effect | 3 | 54 | 25 | 48 | 25 | 8 | 42 | 86 | 4 | inhibition of growth at 50 µM (Caco-2 [20]): 93%; Activity (HL-60 [21]): 71%; Activity (HL-60 [22]): Dose-dependent effect; inhibition of growth at 50 µM (MCF7 [23]): 89%; growth inhibition (GI) (MDA-MB-435 [24]): Active; Activity (HL-60 [25]): Active; growth inhibition (GI) (HL-60 [26]): Active; Activity (HL-60 [27]): 11%; growth inhibition (GI) (MCF7 [28]): Active; inhibition of growth at 50 µM (ASPC1): 48%; inhibition of growth at 50 µM (HL-60 [29]): 92%; inhibition of growth at 50 µM (PC-3 [30]): 72%; Activity (HL-60 [31]): Dose-dependent effect
CC1(C)CCc2cc(C(=O)/C=C/c3ccc([N+](=O)[O-])cc3)c3c(c2O1)CCC(C)(C)O3 | 78 | Active | Dose-dependent effect | 44 | 45 | Dose-dependent effect | Active | 4 | 14 | Dose-dependent effect | Dose-dependent effect | 3 | 52 | 43 | 56 | 23 | 26 | 44 | 59 | 4 | inhibition of growth at 50 µM (Caco-2 [20]): 73%; Activity (HL-60 [21]): 53%; Activity (HL-60 [22]): Dose-dependent effect; inhibition of growth at 50 µM (MCF7 [23]): 52%; growth inhibition (GI) (MDA-MB-435 [24]): Active; Activity (HL-60 [25]): Active; growth inhibition (GI) (HL-60 [26]): Active; Activity (HL-60 [27]): 37%; growth inhibition (GI) (MCF7 [28]): Active; inhibition of growth at 50 µM (ASPC1): 27%; inhibition of growth at 50 µM (HL-60 [29]): 91%; inhibition of growth at 50 µM (PC-3 [30]): 61%; Activity (HL-60 [31]): Dose-dependent effect
